S1P1 ag pot: S1P1 agonists and agonism potentiators, primary screen, cell-based, primary and confirmation screens, CRE-bla reporter | Sphingosine 1-phosphate receptor 1 (Homo sapiens), P21453 | S1P1 CRE-bla cells, forskolin, beta-lactamase FRET, potentiator mode; S1P1 agonist co-added at EC20, 2 nM; 100% = saturating reference agonist, 0% = basal | activation, % at 9.5 µM | 56,000 tested, 0.57% active;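 active = activation above a cutoff set at the mean activation of all tested compounds plus 3 SD, cut at about 54% in these data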;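 also: forskolin at 4 µM as EC80 and the EC20 agonist is SEW2871; 100% = SEW2871 at its EC100 plus forskolin at EC80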
HTR1E agonist: 5-HT1E receptor agonists, primary screen, cell-based, HTS; CHO 5-HT1E Ga15 NFAT-bla reporter, FRET; 0% DMSO wells, 100% control agonist wells; 5-hydroxytryptamine receptor 1E (Homo sapiens), P28566; 65,000 tested, 0.69% active; AID 574, 2007; activation, % at 6 µM;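 active = activation above a set limit, the screen-wide mean activation plus 3 SD, cut at about 8.5% in these data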;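 also: 100% = positive control agonist at 1 µM giving full maximal response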
Target sequence (P28566 whole entry, looked up): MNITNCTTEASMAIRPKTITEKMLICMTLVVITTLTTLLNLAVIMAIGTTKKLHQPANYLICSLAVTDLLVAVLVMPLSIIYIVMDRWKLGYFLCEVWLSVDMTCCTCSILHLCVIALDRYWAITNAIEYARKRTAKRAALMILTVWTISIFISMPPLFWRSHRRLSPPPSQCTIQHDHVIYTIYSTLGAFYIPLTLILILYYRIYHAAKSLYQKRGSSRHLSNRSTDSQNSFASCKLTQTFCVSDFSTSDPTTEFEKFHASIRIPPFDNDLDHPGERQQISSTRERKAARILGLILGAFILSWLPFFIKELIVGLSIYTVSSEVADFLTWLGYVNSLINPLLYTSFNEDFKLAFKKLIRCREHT
5HT1E antag: 5-HT1E receptor antagonists, primary screen, cell-based, HTS | 5-hydroxytryptamine receptor 1E (Homo sapiens), P28566 | CHO 5-HT1E Ga15 NFAT-bla reporter, FRET, antagonist | inhibition, % at 6 µM | 65,000 tested, 0.99% active | AID 571, 2007;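 active = inhibition above a set limit, the mean inhibition across every tested compound plus 3 SD, cut at about 29% in these data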;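 also: signal is the 460 over 535 nm emission ratio of beta-lactamase substrate; 0% = agonist plus DMSO wells and 100% = wells without agonist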
S1P3 agonist: human S1P3 receptor agonists, primary screen, cell-based, primary and confirmation, NFAT-BLA reporter; AID 373, 2006; Sphingosine 1-phosphate receptor 3 (Homo sapiens), Q99500; 60,000 tested, 0.1% active; S1P3 NFAT-BLA reporter cells, agonism, FRET ratio; relative to 1 µM S1P, basal subtracted; activation, % at 4.5 µM;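 active = activation above the screen-wide mean plus 3 SD, cut at about 4.5% in these data, passing the limit was not always enough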
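Material: Human S1P3 NFAT-BLA reporter CHO cells | Incubation: Overnight plating, 4 h compound 37 °C, 2 h substrate RT | Signal: FRET β-lactamase substrate fluorescence, excitation 405 nm, 460/535 nm emission ratio, background-subtracted | Compound: 4.5 µM final, single dose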
5HT1a antag: human 5-HT1a receptor antagonists, primary screen, cell-based, CHO, Ga15 NFAT-bla reporter | 62,000 tested, 0.68% active | AID 612, 2007 | CHO 5-HT1a Ga15 NFAT-bla reporter, antagonist mode | inhibition, % at 10 µM | 5-hydroxytryptamine receptor 1A (Homo sapiens), P08908;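 active = inhibition above the mean of all tested compounds plus 3 SD, cut at about 43% in these data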;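 also: receptor stimulated by 5-CT agonist at 100 nM near EC80; beta-lactamase reporter measured by ratiometric fluorescence of a cleavable substrate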
HTR1A agonist: human 5-HT1a receptor agonists, primary screen, cell-based, CHO, Ga15 NFAT-bla reporter | CHO 5-HT1a Ga15 NFAT-bla reporter, FRET ratio; 0% basal, 100% maximal reference agonist | 65,000 tested, 0.56% active | AID 567, 2006 | activation, % at 10 µM;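 active = activation above the screen-wide mean activation plus 3 SD, cut at about 19% in these data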;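 also: 0% = DMSO wells and 100% = 5-CT at EC100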
* = called active by the depositor. Shown are actives, neighbours in structure and some others; about 2.9% of the full set was active somewhere.

Screening CCOc1cc(C(=O)Nc2ccc3c(c2)OCO3)ccc1OC(F)F returned S1P1 ag pot 10, HTR1E agonist 0, 5HT1E antag 26, S1P3 agonist 0, 5HT1a antag 9 and HTR1A agonist 6.
`Cc1ccc(C)c(N2CCN(CC(=O)Nc3ccc4[nH]c(=O)[nH]c4c3)CC2)c1` gave S1P1 ag pot -4, HTR1E agonist 23*, 5HT1E antag -9, S1P3 agonist -1, 5HT1a antag 8 and HTR1A agonist 0.
O=C(CSc1nccn1-c1ccccc1)Nc1ccc2c(c1)OCO2 was read as S1P1 ag pot -1, HTR1E agonist -1, 5HT1E antag 10, S1P3 agonist -2, 5HT1a antag 11 and HTR1A agonist -3.
Screening COc1cc(-c2nnc3n2N=C(c2ccccc2)CS3)cc(OC)c1OC returned S1P1 ag pot -18, HTR1E agonist 0, 5HT1E antag 51*, S1P3 agonist -1, 5HT1a antag 2 and HTR1A agonist -1.
C/C=C/c1ccc(Oc2nnnn2-c2ccc(C(N)=O)cc2)c(OC)c1 was read as S1P1 ag pot 19, HTR1E agonist -1, 5HT1E antag 15, S1P3 agonist -1, 5HT1a antag -1 and HTR1A agonist -1.
`Cc1ccc(C)c(N2CCN(c3ncnc4c3cnn4-c3ccccc3)CC2)c1` gave S1P1 ag pot -25, HTR1E agonist 1, 5HT1E antag -12, S1P3 agonist 0, 5HT1a antag 9 and HTR1A agonist 0.
Screening COc1ccc2cc(C(=O)NCc3ccco3)c(=O)oc2c1 returned S1P1 ag pot 2, HTR1E agonist 0, 5HT1E antag 3, S1P3 agonist 0, 5HT1a antag 2 and HTR1A agonist 0.
For Cc1ccc(NC(=O)c2ccco2)cc1NC(=O)CSc1nnc(-c2cccs2)n1C the results were S1P1 ag pot -13, HTR1E agonist 0, 5HT1E antag -8, S1P3 agonist 2, 5HT1a antag -4 and HTR1A agonist -3.
CCOc1ccc(S(=O)(=O)N(C)CCO)cc1-c1nc2c(C(C)(C)C)nn(C)c2c(=O)[nH]1 was read as S1P1 ag pot -38, HTR1E agonist 0, 5HT1E antag 15, S1P3 agonist 0 and HTR1A agonist 3.
`c1ccc(-c2nnc(N3CCOCC3)nc2-c2ccccc2)cc1` gave S1P1 ag pot 8, HTR1E agonist 2, 5HT1E antag 4, S1P3 agonist 31*, 5HT1a antag 5 and HTR1A agonist -1.
COc1ccc(S(=O)(=O)Cc2ccc(C(=O)NCc3ccc(F)cc3)o2)cc1 was read as S1P1 ag pot -4, HTR1E agonist 0, 5HT1E antag 6, S1P3 agonist 1, 5HT1a antag 6 and HTR1A agonist -1.
`N#Cc1c(N)nc(SCc2ccccc2)c(C#N)c1-c1ccco1` gave S1P1 ag pot -45, HTR1E agonist 1, 5HT1E antag 18, S1P3 agonist 1, 5HT1a antag -16 and HTR1A agonist 3.
Screening Cc1cc(C(=O)NCc2cccnc2)cs1 returned S1P1 ag pot 3, HTR1E agonist 0, 5HT1E antag 9, S1P3 agonist -2, 5HT1a antag 0 and HTR1A agonist 31*.
`CCOC(=O)CSc1cccc2cccnc12` gave S1P1 ag pot 34, HTR1E agonist 1, 5HT1E antag 40*, S1P3 agonist -1, 5HT1a antag 9 and HTR1A agonist -5.
`CC(C)(C)OC(=O)N[C@@H](Cc1ccccc1)c1nnc(S(=O)(=O)Cc2ccccc2)o1` gave S1P1 ag pot 86*, HTR1E agonist 1, 5HT1E antag 55*, S1P3 agonist 0, 5HT1a antag 78* and HTR1A agonist -3.
Screening O=C(Nc1ccc(-c2noc(CCc3ccccc3)n2)cc1)c1cccnc1 returned S1P1 ag pot 94*, HTR1E agonist 1, 5HT1E antag 10, S1P3 agonist 0, 5HT1a antag -8 and HTR1A agonist -6.

Assay outcomes as filed in PubChem.
